In ChEMBL document CHEMBL1944523, “Benzimidazolones: a new class of selective peroxisome proliferator-activated receptor γ (PPARγ) modulators” (J Med Chem, 2011):

What was measured:
[1] = molecular target: T1, Peroxisome proliferator-activated receptor alpha (Homo sapiens, UniProt Q07869); assay: Binding affinity to human PPARalpha expressed in COS-1 by scintillation proximity assay
T1 sequence (Q07869 whole entry): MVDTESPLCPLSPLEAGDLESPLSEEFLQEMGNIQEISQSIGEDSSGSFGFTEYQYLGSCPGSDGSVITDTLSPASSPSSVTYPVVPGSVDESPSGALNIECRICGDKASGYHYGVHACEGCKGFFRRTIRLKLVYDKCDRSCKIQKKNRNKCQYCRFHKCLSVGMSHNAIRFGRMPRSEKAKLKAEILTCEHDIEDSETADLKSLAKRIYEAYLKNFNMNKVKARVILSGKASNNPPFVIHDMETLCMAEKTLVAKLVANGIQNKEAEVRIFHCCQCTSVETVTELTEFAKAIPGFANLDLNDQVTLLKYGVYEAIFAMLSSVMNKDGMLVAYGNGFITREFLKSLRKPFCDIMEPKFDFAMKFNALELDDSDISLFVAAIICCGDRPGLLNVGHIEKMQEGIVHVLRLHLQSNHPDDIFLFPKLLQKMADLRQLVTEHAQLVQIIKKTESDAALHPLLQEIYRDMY
Summary of the method: (§1)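 Scintillation proximity binding assay on PPAR receptors giving IC50; mean of three determinations.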

[2] = molecular target: T2, Peroxisome proliferator-activated receptor gamma (Homo sapiens) (UniProt P37231); assay: Agonist activity at human PPARgamma expressed in COS-1 cells co-expressing with Gal4 by transactivation assay relative to rosiglitazone; type: functional, cell-based
T2 sequence (whole entry): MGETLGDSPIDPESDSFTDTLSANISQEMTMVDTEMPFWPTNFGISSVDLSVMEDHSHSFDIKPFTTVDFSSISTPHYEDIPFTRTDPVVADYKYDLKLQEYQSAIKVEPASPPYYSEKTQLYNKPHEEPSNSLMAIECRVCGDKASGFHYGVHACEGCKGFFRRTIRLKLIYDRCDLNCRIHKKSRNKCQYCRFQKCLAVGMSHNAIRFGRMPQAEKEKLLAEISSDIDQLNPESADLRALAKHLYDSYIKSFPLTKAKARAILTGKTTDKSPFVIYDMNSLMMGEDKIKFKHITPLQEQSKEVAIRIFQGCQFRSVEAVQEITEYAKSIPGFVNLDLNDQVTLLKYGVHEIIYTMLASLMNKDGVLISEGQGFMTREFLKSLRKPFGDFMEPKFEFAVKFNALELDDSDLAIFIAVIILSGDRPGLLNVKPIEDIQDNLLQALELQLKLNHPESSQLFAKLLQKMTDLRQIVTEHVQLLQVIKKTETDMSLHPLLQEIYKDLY
Summary of the method: (§2)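 GAL4-PPAR chimeric receptor transactivation in transiently co-transfected COS-1 cells with a GAL4-responsive reporter; potency as EC50 and maximum activation expressed relative to rosiglitazone; triplicate, mean reported.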

[3] = molecular target: T3, Peroxisome proliferator-activated receptor gamma (Homo sapiens, UniProt P37231); assay: Agonist activity at human PPARgamma expressed in COS-1 cells co-expressing with Gal4 by transactivation assay; type: functional, cell-based; summary of the method: as §2
T3 sequence (P37231 whole entry): T2 sequence (whole entry)

[4] = molecular target: T4, Peroxisome proliferator-activated receptor delta (Homo sapiens, UniProt Q03181); assay: Binding affinity to PPARdelta by scintillation proximity assay; summary of the method: as §1
T4 sequence (Q03181 whole entry): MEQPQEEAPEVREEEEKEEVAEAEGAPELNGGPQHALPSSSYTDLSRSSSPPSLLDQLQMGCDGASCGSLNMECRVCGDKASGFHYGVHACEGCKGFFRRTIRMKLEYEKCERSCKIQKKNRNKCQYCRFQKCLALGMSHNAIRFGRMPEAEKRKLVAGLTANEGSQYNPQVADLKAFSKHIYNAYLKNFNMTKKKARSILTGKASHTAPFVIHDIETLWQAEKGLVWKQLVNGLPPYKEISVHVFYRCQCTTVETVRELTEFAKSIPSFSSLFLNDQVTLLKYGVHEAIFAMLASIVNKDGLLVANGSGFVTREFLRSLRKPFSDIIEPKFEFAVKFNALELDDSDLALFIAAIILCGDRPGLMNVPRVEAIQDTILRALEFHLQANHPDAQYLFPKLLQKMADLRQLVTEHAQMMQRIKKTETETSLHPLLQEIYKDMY

[5] = molecular target: T3, Peroxisome proliferator-activated receptor gamma; assay: Binding affinity to human PPARgamma by scintillation proximity assay; summary of the method: as §1
[6] = molecular target: T3, Peroxisome proliferator-activated receptor gamma; assay: Partial agonist activity at human PPARgamma LBD assessed as activation of Src-1 by HTRF assay; type: functional
[7] = molecular target: T3, Peroxisome proliferator-activated receptor gamma; assay: Partial agonist activity at human PPARgamma LBD assessed as activation of PBP by HTRF assay; type: functional
[8] = molecular target: T3, Peroxisome proliferator-activated receptor gamma; assay: Partial agonist activity at human PPARgamma LBD assessed as activation of CBP1-453 by HTRF assay; type: functional
[9] = molecular target: T3, Peroxisome proliferator-activated receptor gamma; assay: Partial agonist activity at human PPARgamma LBD assessed as activation of PGC1 by HTRF assay; type: functional

Structure (SMILES) | IC50 [1] | Emax [2] | EC50 [3] | IC50 [4] | IC50 [5] | EC50 [6] | EC50 [7] | EC50 [8] | EC50 [9]
COc1ccc2c(-n3c(=O)n(Cc4ccc(Cl)c(O[C@H](C)C(=O)O)c4)c4ccc(C(F)(F)F)cc43)noc2c1 | > 50000 nM | 43% | 83 nM | > 50000 nM | 2.3 nM |  |  |  | 
COc1ccc2c(-n3c(=O)n(Cc4ccc(Cl)c(O[C@@H](C)C(=O)O)c4)c4cc(C(F)(F)F)ccc43)noc2c1 | > 50000 nM | 4% | 3000 nM | > 50000 nM | 66 nM |  |  |  | 
COc1ccc2c(-n3c(=O)n(Cc4cccc([C@@]5(C)OC(=O)NC5=O)c4)c4cc(C(F)(F)F)ccc43)noc2c1 |  | 45% |  |  |  |  |  |  | 
C[C@@H](Oc1cc(Cn2c(=O)n(Cc3ccc(Cl)cc3)c3ccc(C(F)(F)F)cc32)ccc1Cl)C(=O)O | > 50000 nM | 17% | 3000 nM | > 50000 nM | 4800 nM |  |  |  | 
C[C@@H](Oc1cc(Cn2c(=O)n(-c3ccc(C(C)(C)C)cc3)c3ccc(C(F)(F)F)cc32)ccc1Cl)C(=O)O | > 50000 nM | 15% | 135 nM | > 50000 nM | 161 nM | > 50000 nM | 440 nM | 480 nM | 460 nM
COc1ccc2c(-n3c(=O)n(-c4cccc([C@@]5(C)OC(=O)NC5=O)c4)c4cc(C(F)(F)F)ccc43)noc2c1 | > 50000 nM |  |  | > 50000 nM | 6930 nM |  |  |  | 
COc1ccc2c(-n3c(=O)n(Cc4ccc(Cl)c(O[C@H](C)C(=O)O)c4)c4ccc(OC(F)(F)F)cc43)noc2c1 | > 50000 nM | 31% | 13.2 nM | > 50000 nM | 4.1 nM |  |  |  | 
COc1ccc2c(-n3c(=O)n(Cc4cccc(O[C@H](C)C(=O)O)c4)c4cc(C(F)(F)F)ccc43)noc2c1 | > 50000 nM |  |  | > 50000 nM | 924 nM |  |  |  | 
COc1ccc2c(-n3c(=O)n(Cc4cc([C@@]5(C)OC(=O)NC5=O)ccc4Cl)c4cc(C(F)(F)F)ccc43)noc2c1 | > 50000 nM | 28% | 17 nM | > 50000 nM | 7.7 nM |  |  |  | 
C[C@@H](Oc1cc(Cn2c(=O)n(-c3noc4cc(Cl)ccc34)c3ccc(C(F)(F)F)cc32)ccc1Cl)C(=O)O | > 50000 nM | 32% | 200 nM | > 50000 nM | 68 nM | > 50000 nM | > 50000 nM | > 50000 nM | 3240 nM
C[C@@H](Oc1cc(Cn2c(=O)n(C(=O)c3ccc(Cl)cc3)c3ccc(C(F)(F)F)cc32)ccc1Cl)C(=O)O | > 50000 nM | 21% | 489 nM | > 50000 nM | 255 nM |  |  |  | 
COc1ccc2c(-n3c(=O)n(Cc4cc(O[C@H](C)C(=O)O)ccc4Cl)c4cc(C(F)(F)F)ccc43)noc2c1 | > 50000 nM | 26% | 102 nM | > 50000 nM | 9.1 nM |  |  |  | 
Cc1ccc2c(-n3c(=O)n(Cc4ccc(Cl)c(O[C@H](C)C(=O)O)c4)c4cc(C(F)(F)F)ccc43)noc2c1 | > 50000 nM | 37% | 77.5 nM | > 50000 nM | 14.2 nM |  |  |  | 
CN(CCOc1ccc(C[C@H](OCC(F)(F)F)C(=O)O)cc1)c1nc2ccccc2o1 |  |  |  |  |  | 2 nM | 1 nM | 1 nM | 1 nM
